Data on one molecule can be found in ChEMBL document CHEMBL1153564 (Antimicrob Agents Chemother, 2008).

≈ marks a conversion by molar mass, not a printed value. Calls of active or inactive are those of the source. Starred links: 1 amine or outer side, 2 acyl side, 3 side chain; linkers in the order of their positions; H or OH if unused. Positions of bridges follow the written chain, without caps; N, C: chain ends. Non-standard residues stand in square brackets, D forms with d. Residues, ends and D or L forms follow the SMILES beside them. *: point of attachment. pTerphenylCO(4''-OnC5H11) = CCCCCOc1ccc(-c2ccc(-c3ccc(C(=O)*)cc3)cc2)cc1; Orn(4R-OH,5R-OH) = O=C([C@H](C[C@@H](O)[C@@H](O)N[*:3])N[*:1])[*:2]; hTyr(3S-OH,4S-OH) = N[C@H](C(=O)O)[C@H](O)[C@@H](O)c1ccc(O)cc1; Pro(3S-OH,4S-Me) = C[C@H]1CN[C@H](C(=O)O)[C@H]1O; Hyp = O=C(O)[C@@H]1C[C@@H](O)CN1

In one series the test system is Mus musculus. The series can be described thus: Cmax in serum of neutropenic ICR/Swiss mouse candidiasis model at 5 mg/kg, ip up to 4 hrs by reverse-phase high-pressure liquid chromatography. It counts as ADME, organism-based. Set-up: dose 5 mg/kg, route intraperitoneal. Particulars: in vivo. In outline: (§1)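 Infected neutropenic ICR/Swiss mice given single ip doses (5, 20 or 80 mg/kg; 0.2 ml); serum from three isoflurane-anaesthetised mice at 1, 4, 8, 12, 24 and 48 h, stored at −80°C, assayed by reverse-phase HPLC with fluorescence detection, loratadine internal standard, linear 10–50,000 ng/ml. Noncompartmental analysis; half-life by nonlinear least squares.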

Series [1] can be described thus: Elimination half life in serum of neutropenic ICR/Swiss mouse candidiasis model at 5 mg/kg, ip by reverse-phase high-pressure liquid chromatography. It counts as ADME, organism-based. Set-up: dose 5 mg/kg, route intraperitoneal. Particulars: read-out: beta t1/2 (converted). The essentials:
as §1

The subject of series [2] is Nakaseomyces glabratus. Put plainly: Antifungal activity against Candida glabrata 5376 infected in neutropenic ICR/Swiss mouse candidiasis model assessed as reduction of […] in kidney at 1.25 mg/kg, ip administered 2 hrs postinfection as single dose measured within 1 to 4 hrs post dosing by time-kill assay. It counts as functional, organism-based. Also on record: dose 1.25 mg/kg. The essentials: (§2)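 Neutropenic mice given a single ip dose (1.25, 5 or 20 mg/kg) 2 h after tail-vein infection. Kidneys from 3 mice per time point collected nine times over 96 h. Homogenates serially diluted 1:10 and plated on SDA, 24 h at 35°C. Detection limit 100 CFU/ml.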

A further series concerns Candida tropicalis. Put plainly: Antifungal activity against Candida tropicalis 98-234 assessed as complete growth inhibition after 24 hrs by CLSI end point method. The conditions noted are these: 98-234, 24 h. It counts as functional.
Series [3] deals with Candida albicans. Put plainly: Antifungal activity against Candida albicans K-1 infected in neutropenic ICR/Swiss mouse candidiasis model assessed as […] burden per kidney administered intraperitoneally once every 96 hrs measured per 96 hrs. It counts as functional. Particulars: K-1, Kidney, ip. In outline:
(§3)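 Neutropenic mice were infected iv with C. albicans K-1 2 h before therapy. Total doses of 1.25, 5, 20, 80 and 320 mg/kg/96 h were split into 1, 2, 4 or 6 ip doses (q96h, q48h, q24h, q16h), three mice per regimen. Effect is the log10 CFU/kidney relative to untreated controls at 96 h. Static and 1-log doses were taken from a Hill model fit.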

The test system of series [4] is Nakaseomyces glabratus. The series can be described thus: Antifungal activity against Candida glabrata 5376 infected in neutropenic ICR/Swiss mouse candidiasis model assessed as dose required for 1-log10 reduction in […] per kidney administered intraperitoneally every 24 hrs up to 4 days measured per 96 hrs. It counts as functional. The essentials:
(§4)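 Neutropenic ICR/Swiss mice infected i.v. with the strain; therapy began 2 h later. Total doses of 1.25–320 mg/kg/96 h were given i.p. as 1, 2, 4 or 6 doses (q96h, q48h, q24h, q16h), three mice per regimen. Kidney CFU were counted after 4 days. Effect is the change from untreated controls at the end of therapy.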

Series [5] deals with Candida albicans. Put plainly: Antifungal activity against Candida albicans 98-17 assessed as partial growth inhibition after 24 hrs by CLSI end point method. Particulars: 98-17, 24 h. It counts as functional. The essentials:
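CLSI M27-A2 broth dilution. Two end points read against the drug-free control well: partial inhibition (CLSI end point) and complete inhibition. Run in duplicate on four separate occasions; value is the mean. Drug stock in DMSO, diluted in 0.9% NaCl.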

Series [6] relates to Nakaseomyces glabratus. The series can be described thus: Antifungal activity against Candida glabrata 5376 infected in neutropenic ICR/Swiss mouse candidiasis model assessed as […] burden per kidney administered intraperitoneally every 24 hrs up to 4 days measured per 96 hrs. It counts as functional. Particulars: Nakaseomyces glabratus, 5376, Kidney, ip. The essentials:
as §4

For series [7], the system named is Candida albicans. Put plainly: Antifungal activity against Candida albicans K-1 infected in neutropenic ICR/Swiss mouse candidiasis model assessed as reduction of […] in kidney at 1.25 mg/kg, ip administered 2 hrs postinfection as single dose measured within 1 to 4 hrs post dosing by time-kill assay. It counts as functional, organism-based. Set-up: dose 1.25 mg/kg. The essentials:
as §2

The subject of series [8] is Nakaseomyces glabratus. Put plainly: Antifungal activity against Candida glabrata 35315 infected in neutropenic ICR/Swiss mouse candidiasis model assessed as dose required to maintain […] burden of 1.83 +/- 0.54 log10CFU per kidney administered intraperitoneally every 24 hrs up to 4 days measured per 24 hrs. It counts as functional.
In series [9] the test system is Nakaseomyces glabratus. Put plainly: Antifungal activity against Candida glabrata 37661 assessed as partial growth inhibition after 24 hrs by CLSI end point method. It counts as functional. Particulars: Nakaseomyces glabratus, 37661, 24 h. In outline: (§5)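 Two end points were read against the drug-free control well: partial growth inhibition (the CLSI end point) and complete inhibition. Run in duplicate on four separate occasions; the value is the mean. Drug stock was made in DMSO and diluted in 0.9% NaCl.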

The subject of series [10] is Nakaseomyces glabratus. Put plainly: Antifungal activity against Candida glabrata 33616 assessed as complete growth inhibition after 24 hrs by CLSI end point method. It counts as functional. The conditions noted are these: Nakaseomyces glabratus, 33616, 24 h. In outline:
as §5

For series [11], the system named is Candida albicans. Put plainly: Antifungal activity against Candida albicans K-1 infected in neutropenic ICR/Swiss mouse candidiasis model assessed as prolongation of fungal growth suppression at 5 mg/kg, ip administered 2 hrs postinfection as single dose by time-kill assay. It counts as functional. The conditions noted are these: route intraperitoneal. In outline: (§6)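 Single ip dose (20, 5 or 1.25 mg/kg) given 2 h after iv infection of neutropenic mice with K-1. Three treated and three control mice were sampled at intervals over 96 h for kidney CFU. PAFE is the time for treated burden to rise 1 log10 after serum levels fall below MIC, minus the same time in controls. Free drug was taken as 1%.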

A short description of series [12]: Steady state AUC in human at 100 mg/day. It counts as ADME, organism-based. Particulars: in vivo.
For series [13], the system named is Nakaseomyces glabratus. The series can be described thus: Antifungal activity against Candida glabrata 5376 infected in neutropenic ICR/Swiss mouse candidiasis model assessed as dose required to maintain […] burden of 1.83 +/- 0.54 log10CFU per kidney administered intraperitoneally every 24 hrs up to 4 days measured per 24 hrs. It counts as functional.
Series [14] concerns Candida albicans. The series can be described thus: Antifungal activity against Candida albicans K-1 infected in neutropenic ICR/Swiss mouse candidiasis model assessed as dose required to maintain […] of 3.90 +/- 0.15 log10CFU per kidney administered intraperitoneally every 48 hrs up to 4 days measured per 96 hrs. It counts as functional. The essentials: as §3
The subject of series [15] is Nakaseomyces glabratus. Put plainly: Antifungal activity against Candida glabrata 5376 infected in neutropenic ICR/Swiss mouse candidiasis model assessed as suppression of fungal regrowth at 20 mg/kg, ip administered 2 hrs postinfection as single dose by time-kill assay. Also on record: dose 20 mg/kg. It counts as functional, organism-based. The essentials: (§7)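 Neutropenic mice were infected i.v. and 2 h later given a single i.p. dose (1.25, 5 or 20 mg/kg). Groups of three treated and three control mice were killed at intervals over 96 h, and kidney CFU were counted on SDA (limit 100 CFU/ml). The post-antifungal effect is t − c: the time for a 1 log10 CFU/kidney increase once serum levels fall below the MIC in treated mice, minus the same time in controls.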

Series [16] has as its system Candida albicans. Put plainly: Antifungal activity against Candida albicans K-1 infected in neutropenic ICR/Swiss mouse candidiasis model assessed as reduction of […] in kidney at 5 mg/kg, ip administered 2 hrs postinfection as single dose measured after 96 hrs post dosing by time-kill assay. It counts as functional, organism-based. Also on record: dose 5 mg/kg. The essentials:
as §6

Series [17] has as its system Nakaseomyces glabratus. Put plainly: Antifungal activity against Candida glabrata 5376 infected in neutropenic ICR/Swiss mouse candidiasis model assessed as reduction of […] in kidney at 5 mg/kg, ip administered 2 hrs postinfection as single dose measured within 1 to 4 hrs post dosing by time-kill assay. It counts as functional, organism-based. Set-up: dose 5 mg/kg. The essentials: as §7

Series [18] concerns Candida albicans. The series can be described thus: Antifungal activity against Candida albicans K-1 infected in neutropenic ICR/Swiss mouse candidiasis model assessed as dose required for 1-log10 reduction in […] per kidney administered intraperitoneally every 24 hrs up to 4 days measured per 24 hrs. It counts as functional.
In series [19] the test system is Nakaseomyces glabratus. The series can be described thus: Antifungal activity against Candida glabrata 5376 infected in neutropenic ICR/Swiss mouse candidiasis model assessed as […] burden per kidney administered intraperitoneally every 48 hrs up to 4 days measured per 96 hrs. It counts as functional. The conditions noted are these: Nakaseomyces glabratus, 5376, Kidney, ip. The essentials: as §4

As a reminder, the Cmax is the highest concentration seen after dosing. The term MIC denotes the smallest concentration in the dilution series that meets the test's criterion for growth inhibition. The ED50 is the dose at which the effect has come halfway, by size or by number of responders. One may read the AUC as the area under the concentration-time curve, a measure of exposure. High values mean more exposure, low ones less exposure. In the series on Mus musculus, `CCCCCOc1ccc(-c2ccc(-c3ccc(C(=O)N[C@H]4C[C@@H](O)[C@@H](O)NC(=O)[C@@H]5[C@@H](O)[C@@H](C)CN5C(=O)[C@H]([C@@H](C)O)NC(=O)[C@H]([C@H](O)[C@@H](O)c5ccc(O)cc5)NC(=O)[C@@H]5C[C@@H](O)CN5C(=O)[C@H]([C@@H](C)O)NC4=O)cc3)cc2)cc1` [ANIDULAFUNGIN] ({pTerphenylCO(4''-OnC5H11)}-[Orn(4R-OH,5R-OH)]T[Hyp][hTyr(3S-OH,4S-OH)]T[Pro(3S-OH,4S-Me)]; lactam 1-C) registered a Cmax of 4.3 µg/mL. In series [1], the half-life was 888 min. Also, the result in the series with Nakaseomyces glabratus [2], with Candida albicans [7], in the series with Nakaseomyces glabratus [15], with Candida albicans [16] and with Nakaseomyces glabratus [17] was Active. Besides, the MIC with Candida tropicalis is 0.12 µg/mL (≈ 0.105 µM); in the series with Candida albicans [5], 0.03 µg/mL (≈ 0.0263 µM); in the series with Nakaseomyces glabratus [9], 2 µg/mL (≈ 1.75 µM); with Nakaseomyces glabratus [10] it was 2 µg/mL (≈ 1.75 µM). For the same molecule, the ED50 in the series on Candida albicans [3] worked out at 2.13 mg/kg; in the series on Nakaseomyces glabratus [6] it was 15.9 mg/kg; with Nakaseomyces glabratus [19], 13.4 mg/kg. Also, the Activity in the series with Nakaseomyces glabratus [4] was 30.8 mg/kg; in the series with Nakaseomyces glabratus [8] it was 6.4 mg/kg; in the series on Candida albicans [11] it was >96 h; in the series with Nakaseomyces glabratus [13], 6.8 mg/kg; in the series with Candida albicans [14], 5.01 mg/kg; in the series with Candida albicans [18], 2 mg/kg. This molecule also yielded an AUC in series [12] of 112 µg·h/mL.
